# Test results as given in ChEMBL document CHEMBL5058577, “EUbOPEN Chemogenomics Library 2 (Multiplex)” (2022).
# System: U2OS
# Experiment: Multiplex assay against U2OS
# Format: toxicity, cell-based
# Conditions: human
# Method in brief: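 Cells stained live at seeding with Hoechst33342, BioTracker Green Microtubule Cytoskeleton Dye, MitoTracker Red and Annexin V Alexa Fluor 680 were imaged on a CQ1 microscope at 37°C and 5% CO2 after compound addition. Their classification by CellPathfinder machine-learning gating ran from Hoechst high-intensity objects versus normal cells, to healthy, pyknosed or fragmented nuclei among normal cells, to mitotic or apoptotic among pyknosed cells. Tubulin, mitochondrial-mass and membrane-permeability phenotypes are per cents of healthy-nucleus cells.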
# [1] = 12 h, 1 µM, compound concentration 1 uM, replicate 1
# [2] = 12 h, 1 µM, compound concentration 1 uM, replicate 2
# [3] = 12 h, 10 µM, compound concentration 10 uM, replicate 1
# [4] = 12 h, 10 µM, compound concentration 10 uM, replicate 2
# [5] = 24 h, 1 µM, compound concentration 1 uM, replicate 1
# [6] = 24 h, 1 µM, compound concentration 1 uM, replicate 2
# [7] = 24 h, 10 µM, compound concentration 10 uM, replicate 1
# [8] = 24 h, 10 µM, compound concentration 10 uM, replicate 2
# [9] = 48 h, 1 µM, compound concentration 1 uM, replicate 1
# [10] = 48 h, 1 µM, compound concentration 1 uM, replicate 2
# [11] = 48 h, 10 µM, compound concentration 10 uM, replicate 1
# [12] = 48 h, 10 µM, compound concentration 10 uM, replicate 2
smiles,measurement,setting,value
CN(C)C/C=C/C(=O)Nc1ccc(C(=O)N2CCCC(Nc3ncc(Cl)c(-c4c[nH]c5ccccc45)n3)C2)cc1 (stereo unspecified),Population Apoptotic (%),[1],77%
same,Population Fragmented Nuclei (%),[1],31%
same,Population Healthy Nuclei (%),[1],60%
same,Population Hoechst High Intensity Objects (%),[1],2%
same,Population Membrane Permeable-Phenotype (%),[1],5%
same,Population Mitochondria Different-Phenotype (%),[1],3%
same,Population Mitotic Cells (%),[1],22%
same,Population Normal (%),[1],97%
same,Population Pyknosed Nuclei (%),[1],8%
same,Population Tubulin-Different-Phenotype (%),[1],4%
same,Total Cell Count,[1],228
same,Population Apoptotic (%),[2],83%
same,Population Fragmented Nuclei (%),[2],18%
same,Population Healthy Nuclei (%),[2],77%
same,Population Hoechst High Intensity Objects (%),[2],0%
same,Population Membrane Permeable-Phenotype (%),[2],6%
same,Population Mitochondria Different-Phenotype (%),[2],5%
same,Population Mitotic Cells (%),[2],16%
same,Population Normal (%),[2],99%
same,Population Pyknosed Nuclei (%),[2],4%
same,Population Tubulin-Different-Phenotype (%),[2],8%
same,Total Cell Count,[2],139
same,Population Apoptotic (%),[3],80%
same,Population Fragmented Nuclei (%),[3],31%
same,Population Healthy Nuclei (%),[3],47%
same,Population Hoechst High Intensity Objects (%),[3],5%
same,Population Membrane Permeable-Phenotype (%),[3],33%
same,Population Mitochondria Different-Phenotype (%),[3],40%
same,Population Mitotic Cells (%),[3],20%
same,Population Normal (%),[3],94%
same,Population Pyknosed Nuclei (%),[3],20%
same,Population Tubulin-Different-Phenotype (%),[3],49%
same,Total Cell Count,[3],233
same,Population Apoptotic (%),[4],75%
same,Population Fragmented Nuclei (%),[4],25%
same,Population Healthy Nuclei (%),[4],54%
same,Population Hoechst High Intensity Objects (%),[4],2%
same,Population Membrane Permeable-Phenotype (%),[4],23%
same,Population Mitochondria Different-Phenotype (%),[4],42%
same,Population Mitotic Cells (%),[4],25%
same,Population Normal (%),[4],97%
same,Population Tubulin-Different-Phenotype (%),[4],37%
same,Total Cell Count,[4],121
same,Population Apoptotic (%),[5],93%
same,Population Fragmented Nuclei (%),[5],34%
same,Population Healthy Nuclei (%),[5],53%
same,Population Hoechst High Intensity Objects (%),[5],2%
same,Population Membrane Permeable-Phenotype (%),[5],7%
same,Population Mitochondria Different-Phenotype (%),[5],2%
same,Population Mitotic Cells (%),[5],6%
same,Population Normal (%),[5],97%
same,Population Pyknosed Nuclei (%),[5],11%
same,Population Tubulin-Different-Phenotype (%),[5],6%
same,Total Cell Count,[5],271
same,Population Apoptotic (%),[6],100%
same,Population Fragmented Nuclei (%),[6],21%
same,Population Healthy Nuclei (%),[6],67%
same,Population Hoechst High Intensity Objects (%),[6],0%
same,Population Membrane Permeable-Phenotype (%),[6],8%
same,Population Mitotic Cells (%),[6],0%
same,Population Normal (%),[6],99%
same,Population Tubulin-Different-Phenotype (%),[6],5%
same,Total Cell Count,[6],164
same,Population Apoptotic (%),[7],87%
same,Population Fragmented Nuclei (%),[7],39%
same,Population Healthy Nuclei (%),[7],35%
same,Population Hoechst High Intensity Objects (%),[7],9%
same,Population Membrane Permeable-Phenotype (%),[7],22%
same,Population Mitochondria Different-Phenotype (%),[7],33%
same,Population Mitotic Cells (%),[7],12%
same,Population Normal (%),[7],90%
same,Population Pyknosed Nuclei (%),[7],25%
same,Population Tubulin-Different-Phenotype (%),[7],29%
same,Total Cell Count,[7],239
same,Population Apoptotic (%),[8],97%
same,Population Fragmented Nuclei (%),[8],31%
same,Population Hoechst High Intensity Objects (%),[8],5%
same,Population Membrane Permeable-Phenotype (%),[8],21%
same,Population Mitochondria Different-Phenotype (%),[8],28%
same,Population Mitotic Cells (%),[8],2%
same,Population Normal (%),[8],94%
same,Population Pyknosed Nuclei (%),[8],32%
same,Population Tubulin-Different-Phenotype (%),[8],17%
same,Total Cell Count,[8],135
same,Population Apoptotic (%),[9],94%
same,Population Fragmented Nuclei (%),[9],29%
same,Population Healthy Nuclei (%),[9],60%
same,Population Hoechst High Intensity Objects (%),[9],3%
same,Population Membrane Permeable-Phenotype (%),[9],10%
same,Population Mitochondria Different-Phenotype (%),[9],3%
same,Population Mitotic Cells (%),[9],5%
same,Population Normal (%),[9],96%
same,Population Pyknosed Nuclei (%),[9],10%
same,Population Tubulin-Different-Phenotype (%),[9],5%
same,Total Cell Count,[9],339
same,Population Apoptotic (%),[10],96%
same,Population Fragmented Nuclei (%),[10],10%
same,Population Healthy Nuclei (%),[10],77%
same,Population Membrane Permeable-Phenotype (%),[10],3%
same,Population Mitotic Cells (%),[10],3%
same,Population Pyknosed Nuclei (%),[10],12%
same,Population Tubulin-Different-Phenotype (%),[10],3%
same,Total Cell Count,[10],221
same,Population Apoptotic (%),[11],100%
same,Population Fragmented Nuclei (%),[11],50%
same,Population Healthy Nuclei (%),[11],17%
same,Population Hoechst High Intensity Objects (%),[11],15%
same,Population Membrane Permeable-Phenotype (%),[11],47%
same,Population Mitochondria Different-Phenotype (%),[11],27%
same,Population Mitotic Cells (%),[11],0%
same,Population Normal (%),[11],84%
same,Population Pyknosed Nuclei (%),[11],32%
same,Population Tubulin-Different-Phenotype (%),[11],38%
same,Total Cell Count,[11],251
same,Population Healthy Nuclei (%),[12],18%
same,Population Hoechst High Intensity Objects (%),[12],9%
same,Population Membrane Permeable-Phenotype (%),[12],26%
same,Population Mitochondria Different-Phenotype (%),[12],19%
same,Population Normal (%),[12],90%
same,Population Pyknosed Nuclei (%),[12],31%
same,Population Tubulin-Different-Phenotype (%),[12],23%
same,Total Cell Count,[12],157
COc1cc2nc(N3CCN(C(=O)COc4c(OC)cccc4C(C)C)CC3)nc(N)c2cc1OC.Cl.Cl,Population Apoptotic (%),[1],67%
same,Population Fragmented Nuclei (%),[1],21%
same,Population Healthy Nuclei (%),[1],66%
same,Population Hoechst High Intensity Objects (%),[1],3%
same,Population Membrane Permeable-Phenotype (%),[1],10%
same,Population Mitochondria Different-Phenotype (%),[1],5%
same,Population Mitotic Cells (%),[1],32%
same,Population Normal (%),[1],96%
same,Population Pyknosed Nuclei (%),[1],11%
same,Population Tubulin-Different-Phenotype (%),[1],6%
same,Total Cell Count,[1],256
same,Population Apoptotic (%),[2],33%
same,Population Fragmented Nuclei (%),[2],10%
same,Population Healthy Nuclei (%),[2],84%
same,Population Hoechst High Intensity Objects (%),[2],2%
same,Population Mitochondria Different-Phenotype (%),[2],6%
same,Population Mitotic Cells (%),[2],66%
same,Population Normal (%),[2],97%
same,Population Pyknosed Nuclei (%),[2],4%
same,Total Cell Count,[2],136
same,Population Apoptotic (%),[3],55%
same,Population Fragmented Nuclei (%),[3],30%
same,Population Healthy Nuclei (%),[3],43%
same,Population Hoechst High Intensity Objects (%),[3],3%
same,Population Membrane Permeable-Phenotype (%),[3],60%
same,Population Mitochondria Different-Phenotype (%),[3],55%
same,Population Mitotic Cells (%),[3],44%
same,Population Normal (%),[3],96%
same,Population Pyknosed Nuclei (%),[3],25%
same,Population Tubulin-Different-Phenotype (%),[3],75%
same,Total Cell Count,[3],233
same,Population Apoptotic (%),[4],66%
same,Population Fragmented Nuclei (%),[4],19%
same,Population Healthy Nuclei (%),[4],48%
same,Population Hoechst High Intensity Objects (%),[4],0%
same,Population Membrane Permeable-Phenotype (%),[4],54%
same,Population Mitochondria Different-Phenotype (%),[4],65%
same,Population Mitotic Cells (%),[4],33%
same,Population Normal (%),[4],99%
same,Population Pyknosed Nuclei (%),[4],32%
same,Population Tubulin-Different-Phenotype (%),[4],68%
same,Total Cell Count,[4],151
same,Population Apoptotic (%),[5],84%
same,Population Fragmented Nuclei (%),[5],21%
same,Population Healthy Nuclei (%),[5],67%
same,Population Hoechst High Intensity Objects (%),[5],3%
same,Population Membrane Permeable-Phenotype (%),[5],6%
same,Population Mitochondria Different-Phenotype (%),[5],8%
same,Population Mitotic Cells (%),[5],15%
same,Population Normal (%),[5],96%
same,Population Pyknosed Nuclei (%),[5],11%
same,Population Tubulin-Different-Phenotype (%),[5],4%
same,Total Cell Count,[5],297
same,Population Apoptotic (%),[6],80%
same,Population Fragmented Nuclei (%),[6],15%
same,Population Healthy Nuclei (%),[6],77%
same,Population Hoechst High Intensity Objects (%),[6],0%
same,Population Membrane Permeable-Phenotype (%),[6],10%
same,Population Mitochondria Different-Phenotype (%),[6],7%
same,Population Mitotic Cells (%),[6],20%
same,Population Normal (%),[6],99%
same,Population Pyknosed Nuclei (%),[6],6%
same,Population Tubulin-Different-Phenotype (%),[6],5%
same,Total Cell Count,[6],154
same,Population Apoptotic (%),[7],76%
same,Population Fragmented Nuclei (%),[7],30%
same,Population Healthy Nuclei (%),[7],36%
same,Population Hoechst High Intensity Objects (%),[7],9%
same,Population Membrane Permeable-Phenotype (%),[7],40%
same,Population Mitochondria Different-Phenotype (%),[7],49%
same,Population Mitotic Cells (%),[7],24%
same,Population Normal (%),[7],90%
same,Population Pyknosed Nuclei (%),[7],33%
same,Population Tubulin-Different-Phenotype (%),[7],50%
same,Total Cell Count,[7],246
same,Population Apoptotic (%),[8],87%
same,Population Fragmented Nuclei (%),[8],20%
same,Population Healthy Nuclei (%),[8],40%
same,Population Hoechst High Intensity Objects (%),[8],12%
same,Population Membrane Permeable-Phenotype (%),[8],49%
same,Population Mitochondria Different-Phenotype (%),[8],50%
same,Population Mitotic Cells (%),[8],12%
same,Population Normal (%),[8],87%
same,Population Pyknosed Nuclei (%),[8],39%
same,Population Tubulin-Different-Phenotype (%),[8],60%
same,Total Cell Count,[8],185
same,Population Apoptotic (%),[9],83%
same,Population Fragmented Nuclei (%),[9],20%
same,Population Healthy Nuclei (%),[9],70%
same,Population Hoechst High Intensity Objects (%),[9],2%
same,Population Membrane Permeable-Phenotype (%),[9],6%
same,Population Mitochondria Different-Phenotype (%),[9],6%
same,Population Mitotic Cells (%),[9],16%
same,Population Normal (%),[9],97%
same,Population Pyknosed Nuclei (%),[9],8%
same,Population Tubulin-Different-Phenotype (%),[9],4%
same,Total Cell Count,[9],441
same,Population Apoptotic (%),[10],75%
same,Population Fragmented Nuclei (%),[10],16%
same,Population Healthy Nuclei (%),[10],72%
same,Population Hoechst High Intensity Objects (%),[10],3%
same,Population Membrane Permeable-Phenotype (%),[10],7%
same,Population Mitotic Cells (%),[10],25%
same,Population Normal (%),[10],96%
same,Population Pyknosed Nuclei (%),[10],11%
same,Population Tubulin-Different-Phenotype (%),[10],6%
same,Total Cell Count,[10],225
same,Population Apoptotic (%),[11],88%
same,Population Fragmented Nuclei (%),[11],40%
same,Population Healthy Nuclei (%),[11],21%
same,Population Hoechst High Intensity Objects (%),[11],31%
same,Population Membrane Permeable-Phenotype (%),[11],13%
same,Population Mitochondria Different-Phenotype (%),[11],30%
same,Population Mitotic Cells (%),[11],11%
same,Population Normal (%),[11],68%
same,Population Pyknosed Nuclei (%),[11],38%
same,Population Tubulin-Different-Phenotype (%),[11],13%
same,Total Cell Count,[11],296
same,Population Apoptotic (%),[12],93%
same,Population Fragmented Nuclei (%),[12],24%
same,Population Healthy Nuclei (%),[12],23%
same,Population Hoechst High Intensity Objects (%),[12],32%
same,Population Membrane Permeable-Phenotype (%),[12],27%
same,Population Mitochondria Different-Phenotype (%),[12],10%
same,Population Mitotic Cells (%),[12],6%
same,Population Normal (%),[12],67%
same,Population Pyknosed Nuclei (%),[12],51%
same,Population Tubulin-Different-Phenotype (%),[12],24%
same,Total Cell Count,[12],180
